Series [1] can be described thus: folding enthalpy; higher = less favourable; fluorescence melt of hairpins on a sequencing array, two-state fit. Conditions: sodium 0.088 M. Summed up: (§1)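 To match UV melts, fitted temperatures were raised by 9.35 °C. These fits were bootstrapped two-state models that gave melting temperature and folding enthalpy, combined by inverse variance over four replicates. The input was normalised Cy3 fluorescence of library hairpins with annealed Cy3 and quencher oligos on a sequenced MiSeq flow cell, imaged in 50 mM Na-HEPES pH 8.0, 25 mM NaCl in 2.5 °C steps up to 60 °C.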

Series [2] can be described thus: melting temperature; fluorescence melt of hairpins on a sequencing array, two-state fit, raised by 9.35 °C to match UV melts. Conditions: sodium 0.088 M. Summed up:
as §1

Turning to GTTCCCACGAAAGTGAAC (((..(((....)))))), the folding enthalpy in series [1] was -42 kJ/mol. Further, the Tm in series [2] is 25.7 °C.

GGGGAGGAAACTCCCC ((((((....)))))): the folding enthalpy in series [1] is -154 kJ/mol. Further, the Tm in series [2] turned out to be 66.3 °C.

Consider GGTAGTGGAAACACTGCC ((.((((....)))).)), for which the folding enthalpy in series [1] is -163 kJ/mol. Besides, in series [2], the Tm was 53 °C.

Turning to GATCTACTCTAGATC ((((((...)))))), in series [1], the folding enthalpy was -130 kJ/mol. Moreover, the Tm in series [2] is 40.6 °C.

For GATCAAGGAAACTTGATC (((((((....))))))), the folding enthalpy in series [1] is -195 kJ/mol. Besides, in series [2], the Tm is 54 °C.

On to GCCTCGCGAAAGCTACGC ((.(.((....)).).)), for which the folding enthalpy in series [1] is -24.6 kJ/mol. Moreover, the Tm in series [2] is 20 °C.

In the case of GCTCCAGAAATGGAGC ((((((....)))))), in series [1], the folding enthalpy was -134 kJ/mol. In addition, in series [2], the Tm came to 65.8 °C.

Consider GCGACGTTCGC ((((...)))), for which the folding enthalpy in series [1] is -72.6 kJ/mol. The Tm in series [2] worked out at 48 °C.

With GGTCGACGAAAGTCTACC (((.(((....))).))), the folding enthalpy in series [1] was -145 kJ/mol. In series [2], the Tm was 49.8 °C.

On to GACTTGGGAAACCAAGTC (((((((....))))))), for which the folding enthalpy in series [1] was -150 kJ/mol. In addition, the Tm in series [2] amounted to 62.3 °C.

For GTTGATACGAAAGTAAAC (((..(((....)))))), in series [1], the folding enthalpy is -37.3 kJ/mol. Also, in series [2], the Tm worked out at 25.8 °C.

Turning to GATCCAATTGTGGATC ((((((....)))))), in series [1], the folding enthalpy was -137 kJ/mol. The Tm in series [2] turned out to be 49.6 °C.

With GCGATGAATCGC ((((....)))), the folding enthalpy in series [1] is -110 kJ/mol. Besides, the Tm in series [2] was 52.4 °C.

On to GATGAGCCGAAAGGCATC (((..(((....)))))), for which the folding enthalpy in series [1] was -42.6 kJ/mol. For the same sequence, the Tm in series [2] worked out at 33.5 °C.

Consider GCCCCGCGAAAGCGGCGC ((.((((....)))).)), for which, in series [1], the folding enthalpy is -69.5 kJ/mol. Further, in series [2], the Tm was found to be 59.7 °C.

On to GGTCGTCCGAAAGGAACC (((..(((....)))))), for which the folding enthalpy in series [1] was -38.2 kJ/mol. The Tm in series [2] is 26.3 °C.

As to GATCCAGGAAACTGGACC (.(((((....))))).), the folding enthalpy in series [1] is -66.5 kJ/mol. Besides, the Tm in series [2] is 39.1 °C.

Turning to GATCCCGGCGGGATC ((((((...)))))), in series [1], the folding enthalpy is -153 kJ/mol. Further, the Tm in series [2] was 68.2 °C.

On to GCGTCCTCGAAAGAGCGC (((..(((....)))))), for which the folding enthalpy in series [1] was -104 kJ/mol. Further, the Tm in series [2] is 48.4 °C.

Turning to GATCAAGCGTTTGATC ((((((....)))))), the folding enthalpy in series [1] was -129 kJ/mol. For the same sequence, the Tm in series [2] was 43.9 °C.

As to GAATGTGAAAACATTC ((((((....)))))), in series [1], the folding enthalpy is -147 kJ/mol. In addition, the Tm in series [2] was determined as 51.3 °C.

Regarding GTCCAACGAAAGTTGAC (((.(((....)))))), the folding enthalpy in series [1] was -61.6 kJ/mol. Further, the Tm in series [2] is 45 °C.

Consider ACCCAGAAATGGGT (((((....))))), for which the folding enthalpy in series [1] is -76.7 kJ/mol. For the same sequence, the Tm in series [2] was 47.9 °C.

In the case of GGGCCACGAAAGTGTCCC (((.(((....))).))), the folding enthalpy in series [1] was -189 kJ/mol. In addition, the Tm in series [2] was found to be 57.3 °C.

Take GTTTTAGGAAACTAAAAC (((((((....))))))): the folding enthalpy in series [1] was -175 kJ/mol. Also, the Tm in series [2] is 48.4 °C.

Turning to GGTGTAACGAAAGTTACC (((..(((....)))))), the folding enthalpy in series [1] is -59.9 kJ/mol. Moreover, in series [2], the Tm was found to be 42.9 °C.

Take TAGCGGAAACGCTA (((((....))))): the folding enthalpy in series [1] is -66.7 kJ/mol. Moreover, the Tm in series [2] turned out to be 54.3 °C.

In the case of TCCCGGAAACGGGA (((((....))))), in series [1], the folding enthalpy is -82.3 kJ/mol. Further, in series [2], the Tm was 60.7 °C.

Consider GTTCTCGAAAGAGTAAAC ((((((....)))..))), for which the folding enthalpy in series [1] is -52.3 kJ/mol. In addition, the Tm in series [2] came out at 27.9 °C.

Turning to GATCGCCATCGCGATC ((((((....)))))), the folding enthalpy in series [1] is -132 kJ/mol. In series [2], the Tm was found to be 65 °C.

On to GATCTCTGTGAGATC ((((((...)))))), for which the folding enthalpy in series [1] is -178 kJ/mol. Besides, the Tm in series [2] amounted to 54.9 °C.

GTGACCGAAAGGTACCAC ((((((....)))..))): in series [1], the folding enthalpy is -48.7 kJ/mol. In series [2], the Tm was 35.1 °C.

Take GCGTATGAAAATACGC ((((((....)))))): the folding enthalpy in series [1] is -150 kJ/mol. Moreover, in series [2], the Tm stood at 63 °C.

GGCGTTGGAAACAGTGCC (((..((....))..))): the folding enthalpy in series [1] is -118 kJ/mol. For the same sequence, the Tm in series [2] is 42.6 °C.

For GGACTGTCGAAAGACTCC (((..(((....)))))), in series [1], the folding enthalpy is -23.2 kJ/mol. In series [2], the Tm worked out at 21.5 °C.

As to GCAGTGCGAAAGCACCGC ((.((((....)))).)), the folding enthalpy in series [1] is -72.7 kJ/mol. Also, in series [2], the Tm worked out at 62 °C.

In the case of GATCCTGGATAGGATC ((((((....)))))), in series [1], the folding enthalpy is -163 kJ/mol. Further, the Tm in series [2] came out at 57.5 °C.

The values are drawn from the array DNA melting data of Ke et al. (doi:10.1101/2024.01.08.574731).
